Data reported in the RNAGym collection of RNA variant scans (doi:10.1126/science.aae0568).
This sample holds only a part of the variants without activity.

B1: tRNA (parent)
chain: GUUCCGUUGGCGUAAUGGUAACGCGUCUCCCUCCUAAGGAGAAGACUGCGGGUUCGAGUCCCGUACGGAACG

Variants of: B1
Test: yeast fitness relative to wild type (ratio to wild type); higher = fitter; tRNA-Arg(CCU), competitive growth, 37 C, YPD
In short: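 A pool of Saccharomyces cerevisiae strains, each with a tRNA-Arg(CCU) gene variant at the native genomic locus, was competed in YPD at 37°C for 24 hours across six parallel replicates. The variants had been chemically synthesised at a 3% per-site mutation rate over 69 sites, and gene amplicons before and after competition were read by 100-nucleotide paired-end sequencing. Darwinian fitness relative to wild type rested on changes in genotype frequencies. Genotypes required ≥ 100 starting reads, and estimates < 0.5 were set to 0.5.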
GUUCCGUUGGCGCAGUGGUAGCGCGUCUCCCUCCUAAGGAGAAGACGGCGGGUUCGAGUCCCGUCCGGAACG [U13C A15G A21G U47G A65C] showed a yeast fitness of at most 0.5. Work on GUUCCGUUGGCGCAGUGGUAACGCGUCUCCCUCCUAAGAAGAAGACUGCGGGUUCGAGUCCCGUACGGAACG [U13C A15G G39A] yielded a yeast fitness of 0.593. For GUUCCGUUGGCGCAUUGGUAACGCGUUUCCCUCCUAAGGAGAAGACUGCGGGUUCGAGUCCCGUACGGUACG [U13C A15U C27U A69U], the yeast fitness was at most 0.5. GUUCCGUUGGCGCAUUGGUAACGCGUCUCCCUCCUAAGGAGAAGAAUGCGGGUUCGAGUCCCGUAUGGAACG [U13C A15U C46A C66U] showed a yeast fitness of at most 0.5. Work on GUUCCGUUGGCGCAUUGGUAACACGUCUCCCUACUAAGGAGGAGACUGCGGGUUCAAGUCCCGUACGGAACG [U13C A15U G23A C33A A42G G56A] yielded a yeast fitness of at most 0.5. With GUUCCGUUGGCGCAAUGGUCCCGCGUCUCCCUCCUAAGGAGAAGAGUGCGGGUUCGAGUCCCGUACGGAACG [U13C A20C A21C C46G] the yeast fitness was at most 0.5. With GUUCCGUUGGCGCAAUGGUCACGCGUCUCCCUCCUAAGGGGAAGACUGCGGGUUCGAGUCCCGUACGGAACG [U13C A20C A40G] the yeast fitness was at most 0.5. Work on GUUCCGUUGGCGCAAUGGUCAUGCGUCUCCCUCCUAAGGAGAAGACUGCGGGUUCGAGUGCCGUACGGAACG [U13C A20C C22U C60G] yielded a yeast fitness of at most 0.5. GUUCCGUUGGCGCAAUGGUGACGCGUCUCCCUCCUAUGGAGAAGACUGCGGGUUCGAGUCACGUACGGAACG [U13C A20G A37U C61A] gave a yeast fitness of at most 0.5. GUUCCGUUGGCGCAAUGGUGACGCGUCUCCUUCCUAAGGAGAAGACUGCGGGUUCGAGUCCCGUACGGAACG [U13C A20G C31U] gave a yeast fitness of 0.777. For GUUCCGUUGGCGCAAUGGUGACGCGUCUCCCUCCUAAGGAGAAGAUAGCGGGUUCGAGUCCCGUACGGAACG [U13C A20G C46U U47A], the yeast fitness was at most 0.5. In the case of GUUCCGUUGGCGCAAUGGUGACGCGUCUCCCUCCUAAGGAGAAGACUGAGGGUUCGAGCCCUGUUCGGACCG [U13C A20G C49A U59C C62U A65U A70C], the yeast fitness is reported as 0.53. With GUUCCGUUGGCGCAAUGGUGACGCGUCUCCCUCCUAAGAAGAAGACUCCGGGUUCGAGUCCCGUACGGAACG [U13C A20G G39A G48C] the yeast fitness was at most 0.5. With GUUCCGUUGGCGCAAUGGUUACGCGUCUCCCUCCUAAGCAGACGACUGAGGGAUCGAGUCCCGUACGGAACG [U13C A20U G39C A43C C49A U53A] the yeast fitness was at most 0.5. GUUCCGUUGGCGCAAUGGUACCGCGUCUCCCUCCUAAGGAGAAGACUGCGGGUUUGAGUCCCGUACGGCACG [U13C A21C C55U A69C] gave a yeast fitness of at most 0.5. GUUCCGUUGGCGCAAUGGUACCGCGUCUCCCUCCUAAGGAGAAGACUGCAGGUUCGAGUCCCGUACGGAACG [U13C A21C G50A] gave a yeast fitness of 0.509. With GUUCCGUUGGCGCAAUGGUAGCGCGUCUCCGUCCUAAGGAGAAGACCGCGGGUUCGAGUCCCGUACGGAACG [U13C A21G C31G U47C] the yeast fitness was 0.555. For GUUCCGUUGGCGCAAUGGUAACGCGUCUCCCUCCUCAGGAGACGACUGCGGGUUCGAGUACCGUACGGAACG [U13C A36C A43C C60A], the yeast fitness was 0.566. In the case of GUUCCGUUGGCGCAAUGGUAACGCGUCUCCCUCCUCAGGAGAAGACUGCGGGUUCGAGUCCCGUAUGGAACG [U13C A36C C66U], the yeast fitness is reported as at most 0.5. GUUCCGUUGGCGCAAUGGUAACGCGUCUCCCUCCUCAGGAGAAGACCGCGGGUUCGAGUCCCGUACUGAACG [U13C A36C U47C G67U] showed a yeast fitness of at most 0.5. Variant GUUCCGUUGGCGCAAUGGUAACGCGUCUCCCUCCUUAGGAGAAGACUGCGGGUUCGAGUCCUCUACGGACCG [U13C A36U C62U G63C A70C] has a yeast fitness of at most 0.5. Work on GUUCCGUUGGCGCAAUGGUAACGCGUCUCCCUCCUUAGGAGAAGACUGCGGGUUCGAGUCCCGCACGGAACG [U13C A36U U64C] yielded a yeast fitness of at most 0.5. GUUCCGUUGGCGCAAUGGUAACGCGUCUCCCUCCUACGGAGAAGACUGCGGGCUCGAGUCCCGUACGGAACG [U13C A37C U53C] showed a yeast fitness of 0.599. GUUCCGUUGGCGCAAUGGUAACGCGUCUCCCUCCUAGGGAGAAGACUGGGGGUUUCAGUCCCGUACGAAACG [U13C A37G C49G C55U G56C G68A] gave a yeast fitness of at most 0.5. Work on GUUCCGUUGGCGCAAUGGUAACGCGUCUCCCUCCUAUGGAGAAGACUGCGGGUUCGAGUCCCGUACGGAACG [U13C A37U] yielded a yeast fitness of 0.543. Variant GUUCCGUUGGCGCAAUGGUAACGCGUCUCCCUCCUAAGGUGAAGACUGCGGGUUCGAGUCCAGUACGGAACG [U13C A40U C62A] has a yeast fitness of 0.557. GUUCCGUUGGCGCAAUGGUAACGCGUCUCCCUCCUAAGGAGACGACUGCGGGUUCGAGUCCCGUACGGAACG [U13C A43C] showed a yeast fitness of 1.28. With GUUCCGUUGGCGCAAUGGUAACGCGUCUCCCUCCUAAGGAGAUGACUGCGGGUUCGAGUCCCGUACGGAACG [U13C A43U] the yeast fitness was 1.04. In the case of GUUCCGUUGGCGCAAUGGUAACGCGUCUCCCUCCUAAGGAGAUGACUGCGGGUUCGAGUCCCGUAUGGAACG [U13C A43U C66U], the yeast fitness is reported as 0.705. With GUUCCGUUGGCGCAAUGGUAACGCGUCUCCCUCCUAAGGAGAUGACUGCGGGUUCAAGUCCCGUACGGAACG [U13C A43U G56A] the yeast fitness was 0.797. Work on GUUCCGUUGGCGCAAUGGUAACGCGUCUCCCUCCUAAGGAGAAGCCUGCGGGUUCGAGUCCCGUACGGAACG [U13C A45C] yielded a yeast fitness of 0.853. GUUCCGUUGGCGCAAUGGUAACGCGUCUCCCUCCUAAGGAGAAGCCUGCGGGUUCAAGUCCCGUACGGAACG [U13C A45C G56A] showed a yeast fitness of 0.743. With GUUCCGUUGGCGCAAUGGUAACGCGUCUCCCUCCUAAGGAGAAGUCUGCGGGUUCGAGUCCCGUACGGAACG [U13C A45U] the yeast fitness was 0.929. GUUCCGUUGGCGCAAUGGUAACGCGUCUCCCUCCUAAGGAGAAGACUGCGGGUUCGUGUCCCGUACGGAACG [U13C A57U] gave a yeast fitness of 0.753. With GUUCCGUUGGCGCAAUGGUAACGCGUCUCCCUCCUAAGGAGAAGACUGCGGGUUCGUGUCCUGUACGGAACG [U13C A57U C62U] the yeast fitness was at most 0.5. GUUCCGUUGGCGCAAUGGUAACGCGUCUCCCUCCUAAGGAGAAGACUGCGGGUUCGUGACCCGUACGGGACG [U13C A57U U59A A69G] showed a yeast fitness of 0.561. In the case of GUUCCGUUGGCGCAAUGGUAACGCGUCUCCCUCCUAAGGAGAAGACUGCGGGUUCGAGUCCCGUGCGGAACG [U13C A65G], the yeast fitness is reported as 0.956. Work on GUUCCGUUGGCGCAAUGGUAACGCGUCUCCCUCCUAAGGAGAAGACUGCGGGUUCGAGUCCCGUACGGUACG [U13C A69U] yielded a yeast fitness of 1.07.
